Reference: ChEMBL document CHEMBL4251702, “Potential Antimicrobial Isopropanol-Conjugated Carbazole Azoles as Dual Targeting Inhibitors of Enterococcus faecalis” (ACS Med Chem Lett, 2018)
Values after ≈ are worked out from the molar mass of the structure shown. Active and inactive are the calls of the source. No cut-off for these calls is given here.

Legend:
[1] = tested on: Pseudomonas aeruginosa; assay: Antimicrobial activity against Pseudomonas aeruginosa ATCC 27853 after 24 hrs by two-fold serial dilution method; type: functional
[2] = tested on: Staphylococcus aureus; assay: Antimicrobial activity against methicillin-resistant Staphylococcus aureus after 24 hrs by two-fold serial dilution method; type: functional, organism-based
[3] = tested on: Pseudomonas aeruginosa; assay: Antimicrobial activity against Pseudomonas aeruginosa after 24 hrs by two-fold serial dilution method; type: functional, organism-based
[4] = tested on: Acinetobacter baumannii; assay: Antimicrobial activity against Acinetobacter baumannii after 24 hrs by two-fold serial dilution method; type: functional, organism-based
[5] = tested on: Staphylococcus aureus; assay: Antimicrobial activity against Staphylococcus aureus ATCC 29213 after 24 hrs by two-fold serial dilution method; type: functional, organism-based
[6] = tested on: Enterococcus faecalis; assay: Antimicrobial activity against Enterococcus faecalis after 24 hrs by two-fold serial dilution method; type: functional
[7] = tested on: Staphylococcus aureus; assay: Antimicrobial activity against Staphylococcus aureus after 24 hrs by two-fold serial dilution method; type: functional, organism-based
[8] = tested on: Escherichia coli; assay: Antimicrobial activity against Escherichia coli ATCC 25922 after 24 hrs by two-fold serial dilution method; type: functional, organism-based
[9] = tested on: Klebsiella pneumoniae; assay: Antimicrobial activity against Klebsiella pneumoniae after 24 hrs by two-fold serial dilution method; type: functional, organism-based
[10] = tested on: Staphylococcus aureus; assay: Antimicrobial activity against Staphylococcus aureus ATCC 25923 after 24 hrs by two-fold serial dilution method; type: functional, organism-based
[11] = tested on: Escherichia coli; assay: Antimicrobial activity against Escherichia coli after 24 hrs by two-fold serial dilution method; type: functional, organism-based
[12] = tested on: Enterococcus faecalis; assay: Antimicrobial activity against Enterococcus faecalis assessed as ratio of MIC after and before […] measured at 24 hrs interval for 16 days by two-fold serial dilution method; type: functional
[13] = tested on: Candida parapsilosis; assay: Antifungal activity against Candida parapsilosis ATCC 22019 after 24 hrs by two-fold serial dilution method; type: functional
[14] = tested on: Enterococcus faecalis; assay: Induction of membrane disruption in Enterococcus faecalis at 12 times MIC measured every 10 mins for 60 mins by propidium iodide staining based fluorescence assay; type: functional, organism-based
How it was run: (§1)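 Membrane permeabilization was tracked by propidium iodide, which enters compromised cells and fluoresces on binding DNA. Fluorescence of bacteria with compound plus PI was recorded over 60 min, against two control groups. Strains were E. faecalis and E. coli ATCC 25922.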

[15] = tested on: DNA; assay: Binding affinity to Enterococcus faecalis DNA assessed as DNA intercalation by UV-vis absorption spectrophotometric method; type: nucleic-acid assay
How it was run: (§2)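 Genomic DNA was isolated from drug-resistant E. faecalis strains and examined in vitro with the compound by UV–vis absorption and by neutral red fluorescence spectroscopy.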

[16] = Cytotoxicity against mouse RAW264.7 cells assessed as cell viability at 128 ug/ml after 24 hrs by MTT assay relative to control; type: cell-based; details: read-out: Activity
How it was run: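 Normal mouse macrophage RAW264.7 cells were exposed to the compound up to 128 μg/mL for 24 h, and viability was read by MTT. Each bar is the mean of three parallels, with error bars of one standard deviation.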

[17] = tested on: DNA; assay: Binding affinity to Enterococcus faecalis DNA assessed as DNA intercalation by neutral red dye based spectrofluorimetric method; type: nucleic-acid assay; how it was run: as §2
[18] = tested on: Enterococcus faecalis; assay: Antimicrobial activity against Enterococcus faecalis after 11 passages measured at 24 hrs interval for 16 days by two-fold serial dilution method; type: functional
[19] = tested on: Escherichia coli; assay: Induction of membrane disruption in Escherichia coli ATCC 25922 at 12 times MIC measured every 10 mins for 60 mins by propidium iodide staining based fluorescence assay; type: functional, organism-based; how it was run: as §1
[20] = tested on: Aspergillus fumigatus; assay: Antifungal activity against Aspergillus fumigatus after 24 hrs by two-fold serial dilution method; type: functional
[21] = tested on: Enterococcus faecalis; assay: Bactericidal activity against Enterococcus faecalis assessed as log reduction in bacterial colonies at 4 times MIC measured within 1 hr by time-kill assay; type: functional
How it was run: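 Viable counts of E. faecalis were expressed as log CFU/mL and followed over the first hour of exposure at 4 × MIC. A positive-control drug was run alongside.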

[22] = tested on: Pseudomonas aeruginosa; assay: Antimicrobial activity against Pseudomonas aeruginosa ATCC 27853 after 24 hrs under pH 4 to 11 by two-fold serial dilution method; type: functional, organism-based
[23] = tested on: Klebsiella pneumoniae; assay: Antimicrobial activity against Klebsiella pneumoniae after 24 hrs under pH 4 to 11 by two-fold serial dilution method; type: functional, organism-based
[24] = tested on: Pseudomonas aeruginosa; assay: Antimicrobial activity against Pseudomonas aeruginosa after 24 hrs under pH 4 to 11 by two-fold serial dilution method; type: functional, organism-based
[25] = Solubility of the compound in water; type: physicochemical; details: buffer
[26] = tested on: Staphylococcus aureus; assay: Antimicrobial activity against Staphylococcus aureus ATCC 29213 after 24 hrs under pH 4 to 11 by two-fold serial dilution method; type: functional, organism-based
[27] = tested on: Enterococcus faecalis; assay: Antimicrobial activity against Enterococcus faecalis after 24 hrs under pH 4 to 11 by two-fold serial dilution method; type: functional, organism-based
[28] = tested on: Acinetobacter baumannii; assay: Antimicrobial activity against Acinetobacter baumannii after 24 hrs under pH 4 to 11 by two-fold serial dilution method; type: functional, organism-based
[29] = tested on: Staphylococcus aureus; assay: Antimicrobial activity against Staphylococcus aureus ATCC 25923 after 24 hrs under pH 4 to 11 by two-fold serial dilution method; type: functional, organism-based
[30] = tested on: Staphylococcus aureus; assay: Antimicrobial activity against methicillin-resistant Staphylococcus aureus after 24 hrs under pH 4 to 11 by two-fold serial dilution method; type: functional, organism-based
[31] = tested on: Escherichia coli; assay: Antimicrobial activity against Escherichia coli ATCC 25922 after 24 hrs under pH 4 to 11 by two-fold serial dilution method; type: functional, organism-based
[32] = tested on: Staphylococcus aureus; assay: Antimicrobial activity against Staphylococcus aureus after 24 hrs under pH 4 to 11 by two-fold serial dilution method; type: functional, organism-based
[33] = tested on: Escherichia coli; assay: Antimicrobial activity against Escherichia coli after 24 hrs under pH 4 to 11 by two-fold serial dilution method; type: functional, organism-based

SMILES	Activity [2]	Activity [3]	Activity [4]	Activity [5]	Activity [6]	Activity [7]	Activity [8]	Activity [9]	Activity [10]	Activity [1]	Activity [11]	other results
Cc1ncc([N+](=O)[O-])n1CC(O)Cn1c2ccc(Br)cc2c2cc(Br)ccc21 (centres undefined)												MIC ([1]; ATCC 27853, 24 h): 32 µg/mL (≈ 63 µM)
Cc1nccn1CC(O)Cn1c2ccccc2c2ccccc21 (centres undefined)	Active	Active	Active	Active	Active	Active	Active	Active	Active	Active	Active	
CCn1cc(C(=O)O)c(=O)c2cc(F)c(N3CCNCC3)cc21 [NORFLOXACIN]				Active	Active		Active					Ratio [12]: 16
OC(Cn1cncn1)Cn1c2ccccc2c2cc(Br)ccc21 (centres undefined)	Active	Active	Active	Active	Active	Active	Active	Active	Active	Active	Active	
OC(Cn1cncn1)Cn1c2ccc(Br)cc2c2cc(Br)ccc21 (centres undefined)	Active	Active	Active	Active	Active	Active	Active	Active	Active	Active	Active	
O=[N+]([O-])c1cn(CC(O)Cn2c3ccccc3c3ccccc32)cn1 (centres undefined)	Active	Active	Active	Active	Active	Active	Active	Active	Active	Active	Active	
OC(Cn1cncn1)Cn1c2ccccc2c2ccccc21 (centres undefined)	Active	Active	Active	Active	Active	Active	Active	Active	Active	Active	Active	
OC(Cn1ccnc1-c1ccccc1)Cn1c2ccccc2c2ccccc21 (centres undefined)	inactive	inactive	inactive	inactive	inactive	inactive	inactive	inactive	inactive	inactive	inactive	
OC(Cn1cncn1)Cn1c2ccccc2c2cc(I)ccc21 (centres undefined)	Active	Active	Active	Active	Active	Active	Active	Active	Active	Active	Active	
OC(Cn1cncn1)Cn1c2ccc(Cl)cc2c2cc(Cl)ccc21 (centres undefined)	Active	Active	Active	Active		Active	Active	Active	Active	Active	Active	MIC ([13]; Lodderomyces parapsilosis, ATCC 22019, 24 h): 4 µg/mL (≈ 11.1 µM); Activity [14]: Active; Activity [15]: Active; viability at 24 h, 128 ug/ml [16]: > 80%; Activity [17]: Active; MIC [18]: 2 to 8 µg/mL (≈ 5.54 to 22.1 µM); Activity [19]: Active; MIC [6]: 2 µg/mL (≈ 5.54 µM); MIC [20]: 32 µg/mL (≈ 88.6 µM); Activity [21]: >3 log10CFU/ml
OC(Cn1cncn1)Cn1c2ccccc2c2ccc(Br)cc21 (centres undefined)	Active	Active	Active	Active	Active	Active	Active	Active	Active	Active	Active	
OC(Cn1cncn1)(Cn1cncn1)c1ccc(F)cc1F												Activity [13]: Active; Activity [20]: Active
Cc1ncc([N+](=O)[O-])n1CC(O)Cn1c2ccccc2c2ccccc21 (centres undefined)	Active	Active	Active	Active	Active	Active	Active	Active	Active	Active	Active	Activity [22]: Active; Activity [23]: Active; Activity [24]: Active; solubility [25]: Soluble; Activity [26]: Active; Activity [27]: Active; Activity [28]: Active; Activity [29]: Active; Activity [30]: Active; Activity [31]: Active; Activity [32]: Active; Activity [33]: Active
CC(C)(C)c1ccc2c(c1)c1cc(C(C)(C)C)ccc1n2CC(O)Cn1cncn1 (centres undefined)	Active	Active	Active	Active	Active	Active	Active	Active	Active	Active	Active	
